The text below walks through data of ChEMBL document CHEMBL2424622, “Development of amino-pyrimidine inhibitors of c-Jun N-terminal kinase (JNK): kinase profiling guided optimization of a 1,2,3-benzotriazole lead” (Bioorg Med Chem Lett, 2013).

Data set [1] deals with T1, Mitogen-activated protein kinase 9 (Homo sapiens, UniProt P45984).
Target sequence in this assay (P45984 whole entry): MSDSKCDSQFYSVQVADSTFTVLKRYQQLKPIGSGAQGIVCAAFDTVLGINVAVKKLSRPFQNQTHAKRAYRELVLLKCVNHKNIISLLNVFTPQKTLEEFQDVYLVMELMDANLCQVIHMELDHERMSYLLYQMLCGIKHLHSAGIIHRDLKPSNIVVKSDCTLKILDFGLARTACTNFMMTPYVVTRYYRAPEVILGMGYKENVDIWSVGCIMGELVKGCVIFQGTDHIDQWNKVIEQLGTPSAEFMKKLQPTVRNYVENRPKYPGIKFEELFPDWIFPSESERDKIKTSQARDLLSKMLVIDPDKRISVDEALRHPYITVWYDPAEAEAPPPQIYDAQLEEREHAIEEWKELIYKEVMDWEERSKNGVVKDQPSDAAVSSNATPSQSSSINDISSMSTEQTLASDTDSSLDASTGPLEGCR
Data set [2] has as its target T1, Mitogen-activated protein kinase 9. The data set can be described thus: Ratio of IC50 for human JNK2 in presence of human serum to IC50 for human JNK2 in absence of human serum.
Target sequence in this assay (P45984 whole entry, looked up): as the sequence (P45984 whole entry) above
The target of data set [3] is c-Jun N-terminal kinase, JNK (Homo sapiens, UniProt P45983+P53779+P45984). The data set can be described thus: Inhibition of JNK in human SW1353 cells assessed as inhibition of TNFalpha-induced c-Jun phosphorylation incubated for 30 mins prior to TNFalpha induction measured after 20 mins. In kind it is cell-based. In short, it runs like this:
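SW1353 cells were stimulated with TNFa, and the read-out was inhibition of phosphorylation of the downstream substrate c-Jun. Values are the mean of at least three experiments.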

Data set [4] has as its target Mitogen-activated protein kinase 8 (Homo sapiens, UniProt P45983).
The species named for the next data set is Homo sapiens. The data set can be described thus: Selectivity ratio of IC50 for human JNK2 to IC50 for human JNK1. The method, boiled down: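 JNK1 and JNK2 activities were each measured as phosphorylation of GST-ATF2 (19–96) with [γ-33P]ATP, and IC50s were determined for each enzyme. The ratio is JNK2 IC50 over JNK1 IC50. IC50s are the mean of at least three experiments.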

In the next data set the test system is HCT-116. Description: Cytotoxicity against human HCT116 cells assessed as cell viability by WST-1 reduction assay. In kind it is cell-based. In short, it runs like this: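 Cytotoxicity was measured in an HCT-116 cell proliferation assay as reduction of WST-1 reagent. Values are the mean of at least three experiments.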
Data set [5] concerns the target Cyclin-dependent kinase 1/cyclin B1 (Homo sapiens, UniProt P06493). Description: Inhibition of human recombinant human CDK1/GST-tagged cyclin B expressed in baculovirus infected insect cells assessed as inhibition of 6XHis-tagged retinoblastoma protein (386 to 928) phosphorylation after 30 mins by scintillation counting analysis in presence of [gamma-33P]-ATP.
The target of data set [6] is Cyclin-dependent kinase 2/cyclin E1 (Homo sapiens, UniProt P24941). Description: Inhibition of human recombinant CDK2/GST-tagged cyclin E expressed in baculovirus infected insect cells assessed as inhibition of 6XHis-tagged retinoblastoma protein (386 to 928) phosphorylation after 30 mins by scintillation counting analysis in presence of [gamma-33P]-ATP. In short, it runs like this: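 CDK2 activity was measured as phosphorylation of a 6-histidine-tagged truncated retinoblastoma protein (amino acids 386–928) using [γ-33P]ATP.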

The target of a further data set is MAP kinase p38 (Homo sapiens, UniProt O15264+Q15759+Q16539+P53778). The data set can be described thus: Inhibition of p38 (unknown origin). Format: protein assay.
Data set [7] deals with Cyclin-dependent kinase 4/cyclin D1 (Homo sapiens, UniProt P11802). Description: Inhibition of human recombinant human GST-tagged CDK4/cyclin D1 expressed in baculovirus infected insect cells assessed as inhibition of 6XHis-tagged retinoblastoma protein (386 to 928) phosphorylation after 30 mins by scintillation counting analysis in presence of [gamma-33P]-ATP.
Cyclin-dependent kinase 4/cyclin D1, sequence (P11802 whole entry): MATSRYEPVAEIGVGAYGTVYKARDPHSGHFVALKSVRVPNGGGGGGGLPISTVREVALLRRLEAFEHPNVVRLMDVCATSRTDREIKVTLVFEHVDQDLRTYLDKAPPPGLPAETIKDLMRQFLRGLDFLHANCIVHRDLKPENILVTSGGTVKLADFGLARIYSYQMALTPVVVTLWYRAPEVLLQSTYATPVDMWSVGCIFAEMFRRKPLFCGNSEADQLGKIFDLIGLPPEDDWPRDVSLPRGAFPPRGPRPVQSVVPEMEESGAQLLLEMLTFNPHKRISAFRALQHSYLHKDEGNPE
Cyclin-dependent kinase 4/cyclin D1, sequence (P24385 whole entry, further chain): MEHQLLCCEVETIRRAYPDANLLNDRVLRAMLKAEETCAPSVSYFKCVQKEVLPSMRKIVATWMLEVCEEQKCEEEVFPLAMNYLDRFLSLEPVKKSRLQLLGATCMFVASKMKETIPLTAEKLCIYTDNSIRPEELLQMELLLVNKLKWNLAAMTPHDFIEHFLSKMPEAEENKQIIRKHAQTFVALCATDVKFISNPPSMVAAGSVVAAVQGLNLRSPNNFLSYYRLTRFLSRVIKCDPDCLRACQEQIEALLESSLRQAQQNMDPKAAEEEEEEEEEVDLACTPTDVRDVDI
Data set [8] deals with Mitogen-activated protein kinase 10 (Homo sapiens, UniProt P53779). Description: Inhibition of human JNK3 assessed as inhibition of GST-tagged ATF2 (19 to 96) phosphorylation incubated for 10 mins prior to substrate addition measured after 30 mins by scintillation counting analysis in presence of [gamma-33P]-ATP.
Mitogen-activated protein kinase 10, sequence (P53779 whole entry): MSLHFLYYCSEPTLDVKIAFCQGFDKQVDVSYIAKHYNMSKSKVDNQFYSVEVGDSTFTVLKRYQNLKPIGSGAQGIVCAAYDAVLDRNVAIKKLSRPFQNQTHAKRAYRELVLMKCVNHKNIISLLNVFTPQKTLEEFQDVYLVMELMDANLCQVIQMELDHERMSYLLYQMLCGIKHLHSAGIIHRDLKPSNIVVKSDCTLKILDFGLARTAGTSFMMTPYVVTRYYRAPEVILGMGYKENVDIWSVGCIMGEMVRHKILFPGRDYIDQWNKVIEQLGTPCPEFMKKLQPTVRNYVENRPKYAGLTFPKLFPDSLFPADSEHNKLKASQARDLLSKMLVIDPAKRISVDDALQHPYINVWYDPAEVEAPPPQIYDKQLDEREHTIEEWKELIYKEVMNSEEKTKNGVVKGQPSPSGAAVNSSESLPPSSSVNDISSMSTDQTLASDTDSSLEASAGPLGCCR
For the next data set, the target named is Cytochrome P450 2C9 (Homo sapiens, UniProt P11712). Description: Inhibition of CYP2C9 (unknown origin). In kind it is ADME.
Cytochrome P450 2C9, sequence (P11712 whole entry): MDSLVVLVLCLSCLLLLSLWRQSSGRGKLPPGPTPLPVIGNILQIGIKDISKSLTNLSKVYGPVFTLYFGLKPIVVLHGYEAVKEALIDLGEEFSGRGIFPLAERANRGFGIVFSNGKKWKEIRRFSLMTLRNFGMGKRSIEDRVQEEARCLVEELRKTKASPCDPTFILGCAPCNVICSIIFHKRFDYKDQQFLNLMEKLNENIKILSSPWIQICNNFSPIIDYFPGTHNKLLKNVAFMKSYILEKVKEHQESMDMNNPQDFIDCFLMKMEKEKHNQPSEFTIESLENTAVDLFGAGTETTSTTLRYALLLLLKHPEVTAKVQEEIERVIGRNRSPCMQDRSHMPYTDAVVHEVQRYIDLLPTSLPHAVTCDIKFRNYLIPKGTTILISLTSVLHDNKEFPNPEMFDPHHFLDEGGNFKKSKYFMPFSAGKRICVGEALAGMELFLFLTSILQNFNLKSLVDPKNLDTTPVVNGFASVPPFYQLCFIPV
Data set [9] in a line: Clearance in human liver microsomes. In kind it is ADME, Microsome. Conditions: read-out: CLH. The method, boiled down: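 Intrinsic clearance was measured in vitro in human liver microsomes and expressed per mg microsomal protein.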
(In general: Liver microsomes are a subcellular fraction often used to study metabolism.)

Mitogen-activated protein kinase 8, sequence (P45983 whole entry): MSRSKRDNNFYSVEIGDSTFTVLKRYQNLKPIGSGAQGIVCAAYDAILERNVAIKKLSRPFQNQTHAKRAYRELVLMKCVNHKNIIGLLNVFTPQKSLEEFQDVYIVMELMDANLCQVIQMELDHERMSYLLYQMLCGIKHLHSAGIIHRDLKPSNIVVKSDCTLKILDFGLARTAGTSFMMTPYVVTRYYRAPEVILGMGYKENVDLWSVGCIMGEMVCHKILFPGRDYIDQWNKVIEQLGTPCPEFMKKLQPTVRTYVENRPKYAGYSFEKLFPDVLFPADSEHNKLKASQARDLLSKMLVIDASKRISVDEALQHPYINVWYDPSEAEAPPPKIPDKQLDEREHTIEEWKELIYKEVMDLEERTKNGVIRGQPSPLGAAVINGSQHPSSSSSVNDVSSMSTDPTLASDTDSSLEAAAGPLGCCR
Cyclin-dependent kinase 1/cyclin B1, sequence (P06493 whole entry, the tested form may be a part): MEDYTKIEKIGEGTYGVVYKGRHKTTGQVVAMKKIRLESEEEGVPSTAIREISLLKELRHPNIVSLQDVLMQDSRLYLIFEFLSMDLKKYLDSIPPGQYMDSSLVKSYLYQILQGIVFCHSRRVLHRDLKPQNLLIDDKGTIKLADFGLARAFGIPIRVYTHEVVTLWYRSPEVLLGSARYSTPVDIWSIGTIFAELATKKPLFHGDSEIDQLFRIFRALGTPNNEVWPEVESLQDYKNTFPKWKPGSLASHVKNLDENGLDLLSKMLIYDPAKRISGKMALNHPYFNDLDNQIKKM
Cyclin-dependent kinase 1/cyclin B1, sequence (P14635 whole entry, further chain, the tested form may be a part): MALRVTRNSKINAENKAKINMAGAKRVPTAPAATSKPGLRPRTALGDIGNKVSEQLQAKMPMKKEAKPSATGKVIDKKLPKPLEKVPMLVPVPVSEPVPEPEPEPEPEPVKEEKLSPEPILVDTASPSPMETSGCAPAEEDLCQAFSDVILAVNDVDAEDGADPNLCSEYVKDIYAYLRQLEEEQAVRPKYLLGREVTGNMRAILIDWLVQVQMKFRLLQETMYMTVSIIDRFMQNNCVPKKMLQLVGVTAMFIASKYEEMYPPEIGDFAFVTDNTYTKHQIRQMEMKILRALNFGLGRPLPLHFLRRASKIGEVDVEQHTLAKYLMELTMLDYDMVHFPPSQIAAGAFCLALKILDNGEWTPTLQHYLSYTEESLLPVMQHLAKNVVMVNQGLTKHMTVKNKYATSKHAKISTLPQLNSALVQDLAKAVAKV

For `CS(=O)(=O)NCCCOc1cccc2c1cnn2-c1ccnc(N[C@H]2CC[C@H](O)CC2)n1`, the IC50 in data set [1] turned out to be 246 nM; in [3], 1100 nM; in [4], 56 nM. Also, the Ratio IC50 in data set [2] is 17.

For the compound `CS(=O)(=O)N[C@H]1CC[C@H](Nc2nccc(-n3nnc4ccccc43)n2)CC1`, the IC50 is 97 nM in [1]; 2300 nM in the data set on HCT-116; 1520 nM in data set [5]; 300 nM in data set [6]; > 10000 nM at MAP kinase p38; 910 nM in data set [7]. Also, the concentration for half-maximal inhibition (IC50) is 114 nM in [8], 1300 nM in data set [3] and 24 nM in data set [4]. Also, the Ratio IC50 in the data set listed under Homo sapiens came to 4.

Take `CC(=O)N[C@H]1CC[C@H](Nc2nccc(-n3nnc4ccccc43)n2)CC1`: the concentration for half-maximal inhibition (IC50) turned out to be 230 nM in data set [1]; 16000 nM in the data set on HCT-116; 39 nM on Cytochrome P450 2C9; 570 nM in [6]; 1500 nM in data set [3]; 39 nM in [4]. Further, the Ratio IC50 in the data set filed under Homo sapiens was determined as 4.

`CC(C)(O)[C@H]1CC[C@H](Nc2nccc(-n3ncc4c(OCCCS(C)(=O)=O)cccc43)n2)CC1`: the half-maximal inhibitory concentration (IC50) in data set [1] came to 21 nM; in data set [3], 240 nM; in [4], 4 nM. In data set [2], the Ratio IC50 is 18.

As for `c1ccc2c(c1)nnn2-c1ccnc(NC2CCCCC2)n1`, the figures for the IC50 in [1], in data set [6] and in [4] were 390 nM, 2700 nM and 100 nM, respectively. Moreover, the Ratio IC50 in the data set listed under Homo sapiens came to 4.

In the case of `CCN(CC)C(=O)[C@H]1CC[C@H](Nc2nccc(-n3ccc4c(OCCCS(C)(=O)=O)cccc43)n2)CC1`, the IC50 in data set [1] came to 57 nM; in [3], 580 nM; in data set [4], 14 nM. The Ratio IC50 in [2] stood at 4.6. For the same compound, the microsomal CLint in [9] came out at 609 µL/min/mg.

On to `CS(=O)(=O)CCCOc1cccc2c1ccn2-c1ccnc(N[C@H]2CC[C@H](C(=O)N3CCC(F)(F)CC3)CC2)n1`, for which the IC50 in [1] was 51 nM; in [3], 1400 nM; in data set [4] it was 16 nM. Moreover, the Ratio IC50 in [2] came out at 4.2. The microsomal CLint in [9] is 283 µL/min/mg.

In the case of `O[C@H]1CC[C@H](Nc2nccc(-c3c[nH]c4ccccc34)n2)CC1`, the IC50 was 720 nM in [1], 8200 nM in [3] and 140 nM in data set [4].

As for `CS(=O)(=O)CCCOc1cccc2c1ccn2-c1ccnc(N[C@H]2CC[C@H](C(=O)N3CC[C@@H](F)C3)CC2)n1`, the IC50 in data set [1] turned out to be 64 nM; in data set [3] it was 590 nM; in data set [4] it was 14 nM. In addition, the Ratio IC50 in data set [2] was found to be 2.5. Besides, the microsomal CLint in [9] worked out at 175 µL/min/mg.

Consider `CS(=O)(=O)CCOc1cccc2c1cnn2-c1ccnc(N[C@H]2CC[C@H](O)CC2)n1`, for which the IC50 was 151 nM in data set [1], 980 nM in [3] and 33 nM in [4]. Moreover, the Ratio IC50 in data set [2] came to 4.

`COC1CCN(C(=O)[C@H]2CC[C@H](Nc3nccc(-n4ccc5c(OCCCS(C)(=O)=O)cccc54)n3)CC2)CC1`: the IC50 stood at 28 nM in [1], 1400 nM in data set [3] and 4.7 nM in data set [4]. The Ratio IC50 in data set [2] was found to be 2.9. For the same compound, the microsomal CLint in data set [9] turned out to be 141 µL/min/mg.

As for `OCCCOc1cccc2c1cnn2-c1ccnc(N[C@H]2CC[C@H](O)CC2)n1`, the IC50 in data set [1] turned out to be 139 nM; in data set [3], 960 nM; in data set [4], 24 nM. Also, in data set [2], the Ratio IC50 amounted to 28.

As to `O[C@H]1CC[C@H](Nc2nccc(N3CCc4ccccc43)n2)CC1`, the figures for the IC50 in [1] and in data set [4] were 2900 nM and 770 nM, respectively.

`O[C@H]1CC[C@H](Nc2nccc(-c3nnc4ccccn34)n2)CC1`: the IC50 was 1200 nM in data set [1], 12000 nM in [3] and 570 nM in data set [4].

In the case of `CC(C)(O)[C@H]1CC[C@H](Nc2nccc(-n3ccc4c(OCCCS(C)(=O)=O)cccc43)n2)CC1`, the IC50 in data set [1] came to 27 nM; in data set [3], 350 nM; in data set [4], 4 nM. In data set [2], the Ratio IC50 came out at 6.3.

Take `CS(=O)(=O)CCCOc1cccc2c1ccn2-c1ccnc(N[C@H]2CC[C@H](C(=O)N3CC[C@@H](O)C3)CC2)n1`: the IC50 in data set [1] was determined as 47 nM; in data set [3], 1100 nM; in data set [4], 9.7 nM. Moreover, in [2], the Ratio IC50 was 2.6. The microsomal CLint in data set [9] came out at 19 µL/min/mg.

On to `OCC(O)COc1cccc2c1cnn2-c1ccnc(N[C@H]2CC[C@H](O)CC2)n1` (stereo partly specified), for which the IC50 in data set [1] turned out to be 194 nM; in [3], 2000 nM; in data set [4], 34 nM. Moreover, the Ratio IC50 in data set [2] came to 5.7.

For the compound `O=C([C@H]1CC[C@H](Nc2nccc(-n3nnc4ccccc43)n2)CC1)N1CCCC1`, the concentration for half-maximal inhibition (IC50) in [1] was 400 nM; with HCT-116, > 30000 nM; in data set [6], > 6200 nM; in data set [3], 3300 nM; in [4], 120 nM. In the data set filed under Homo sapiens, the Ratio IC50 was 4.

With `COc1cccc2c1cnn2-c1ccnc(N[C@H]2CC[C@H](O)CC2)n1`, the Ratio IC50 in data set [2] worked out at 37. For the same compound, the IC50 in data set [3] turned out to be 3100 nM.

As to `CN(C)S(=O)(=O)N[C@H]1CC[C@H](Nc2nccc(-n3nnc4ccccc43)n2)CC1`, the IC50 in data set [1] was found to be 76 nM; in the data set with HCT-116, 22000 nM; in [6] it was 1700 nM; in [3] it was 4900 nM; in [4] it was 19 nM. Also, the Ratio IC50 in the data set filed under Homo sapiens turned out to be 4.

With `CCCOc1cccc2c1cnn2-c1ccnc(N[C@H]2CC[C@H](O)CC2)n1`, the half-maximal inhibitory concentration (IC50) in [1] was 79 nM; in data set [3], > 30000 nM; in data set [4] it was 12 nM. Moreover, the Ratio IC50 in data set [2] stood at 147.

As usually defined, the IC50 is the concentration at which inhibition is half-maximal.
